Measured values reported in ChEMBL document CHEMBL4513216, “Probing the Open Global Health Chemical Diversity Library for Multistage-Active Starting Points for Next-Generation Antimalarials” (ACS Infect Dis, 2020).

Assay: Toxicity liver stage against HepG2, at 10uM
Assay type: cell-based
Set-up: test concentration 10 uM, cell line HepG2-A16-CD81EGFP
Details: human, HepG2-A16-CD81EGFP cells; read-out: INHIBITION
Summary of the method: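 Uninfected HepG2-A16-CD81EGFP cells, 3 × 10^3 per well, 1536-well, plated on prespotted compound at 10 μM final, parasite-free screening media added to match infected plates; puromycin 10 μM positive, DMSO 0.5% negative; run in parallel with 48 h PbLuc assay at 37 °C, 5% CO2; viability by CellTiter-Glo luminescence, normalized to controls.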

| SMILES | cytotoxicity at 10 µM |
| --- | --- |
| O=C1NCCCCC1Sc1ccc(F)cc1F (configuration not stated) | -8.01% |
| F[C@@H]1CN(CC2CC2)C[C@@H]1OCc1nc2ccccc2o1 | 1.97% |
| COc1ccc(C(=O)NC[C@H]2COCc3nc4cc(C)ccc4n32)cc1 | 2.52% |
| O=C(NC[C@H]1OC[C@@H](NC2CCC(F)(F)CC2)[C@@H]1O)c1cccs1 | -7.34% |
| COCc1cn(C[C@H]2C[C@@H]3CCN2C[C@@H]3C(=O)N2CCOCC2)nn1 | 4.45% |
| CCn1nnc(NCc2ccccc2OCc2ccc(Cl)cc2)n1 | -0.139% |
| O=C(Cn1cnc(-c2cccs2)cc1=O)Nc1cccnc1 | -3.69% |
| O=C(Cc1cccs1)N1CCOCC1CO (configuration not stated) | -4.63% |
| Cc1cccc(OC2CCN(S(=O)(=O)Cc3cccc(F)c3)CC2)n1 | -7.79% |
| COC1(CNS(=O)(=O)c2ccccc2Cl)CCSC1 (configuration not stated) | -7.48% |
| Cc1nc(N(C)C)nc(C)c1NC(=O)c1ccco1 | 1.14% |
| O=C(NCCCO)C1CC(=O)N(c2n[nH]c3cccc(F)c23)C1 (configuration not stated) | -1.07% |
| CCS(=O)(=O)N1Cc2nccn2CC(Cn2nc(C)nc2C)C1 (configuration not stated) | -2.34% |
| O=C(CCc1ccccc1)N1CCn2cc(Cn3cncn3)nc2C1 | -0.881% |
| CC1CCCCN1C(=O)c1ccn(COc2ccc(F)cc2)n1 (configuration not stated) | 4.7% |
| CC(C)(C)NC(=O)N1CCN(Cc2cccnc2)CC1 | 10.3% |
| c1ccc2c(N3CCSCC3)cnnc2c1 | -4.02% |
| CCN1CCN(C(=O)COCc2nc(-c3ccncc3)no2)CC1 | -8.72% |
| CCCC(=O)NCCc1nc2cc(-c3ccc(OC)cc3)ncn2n1 | 5.26% |
| CCOCC(=O)N1C[C@@H](O)[C@H](N2CCN(c3ccccc3)CC2)C1 | 7.43% |
| Cc1c[nH]nc1C1CN(Cc2cnn(-c3ccccc3C(=O)O)c2)C1 | 3.32% |
| COCCN1CCCC(C)(c2cc(O)[nH]n2)C1 (configuration not stated) | 10.8% |
| Cc1nccc(C2CN(S(=O)(=O)N(C)C)C2)n1 | -5.44% |

| SMILES | cytotoxicity at 10 µM |
| --- | --- |
| CNc1cc(C)nc(C2COCCN2CCc2ccccc2)n1 (configuration not stated) | 2.52% |
| CNc1ncc(C(=O)N2CCOC(C(=O)NC3CCCC3)C2)cn1 (configuration not stated) | 12.2% |
| Cc1ccc(N(C)[C@@H]2CC[C@@H]3CN(C(=O)Cc4cccs4)C[C@@H]32)nn1 | -13.5% |
| CCCn1cc(C(=O)N2CCCC2(C)c2nc(C)cc(C)n2)cn1 (configuration not stated) | 4.28% |
| c1cc(N2CCCC2c2cnccn2)ncn1 (configuration not stated) | -22.4% |
| O=c1c2sccc2nc2n1CCN(Cc1cccs1)CC2 | 4.27% |
| Cc1nccn1-c1ccc(NS(=O)(=O)c2cnn(C(C)C)c2)cn1 | -5.05% |
| O=C(c1ccncc1)N1CCCN(Cc2nnc(C3CC3)o2)CC1 | 1.91% |
| CCC1CCCCCN1C(=O)c1coc(S(=O)(=O)N(C)C)c1 (configuration not stated) | 1.66% |
| Cc1ccc(C2CN(CCCC#N)CCO2)c(C)c1 (configuration not stated) | -2.16% |
| CC(C)(C)c1nnc(NCC(=O)N2CCc3sccc3C2)s1 | 5.62% |
| COCC(O)CN1CCC(NC(=O)c2cscc2C)CC1 (configuration not stated) | -4.51% |
| COCCN(C(=O)c1ccc(OC)cc1)c1ccc(C#N)cc1 | 7.81% |
| Cc1ccc(N2CCCN(C(=O)c3cc(CC(C)C)n[nH]3)CC2)nn1 | -14.6% |
| COCCC(=O)NCC(O)c1c(F)cccc1F (configuration not stated) | -2.38% |
| Cc1cc(OCC(=O)NCc2ccc(F)cc2)nnc1C | -9.27% |
| O=C(OCc1cccs1)c1cccc(C(=O)N2CCCC2)n1 | -1.11% |
| O=C(O)c1csc(S(=O)(=O)N2CCN(Cc3c(F)cccc3Cl)CC2)c1 | -2.56% |
| COC(=O)c1oc(CNC(C)(C)CO)cc1C | 10.5% |
| Cc1ccc(N(CCC#N)C(=O)CN2CCCC2c2cccs2)cc1 (configuration not stated) | -3.75% |
| CCc1ccc(CNC(=O)CCNS(=O)(=O)c2cn(C)c(C)n2)s1 | 6.13% |
| CNC(=O)CN1CCN(C(=O)Nc2ccc(C)s2)CC1 | -13.3% |
| Cc1noc(C)c1CC(=O)N1CCCC(c2noc(C(C)C)n2)C1 (configuration not stated) | 1.48% |

| SMILES | cytotoxicity at 10 µM |
| --- | --- |
| CCn1nc(C)c(CNC(=O)NCC(C)(O)c2ccco2)c1C (configuration not stated) | -10.8% |
| COC(=O)c1ccc(Cl)c(NS(=O)(=O)c2cn(C)cn2)c1 | 11.9% |
| Cc1nn(C)c(Cl)c1C1CCCN1CC(=O)N1CCCCC1 (configuration not stated) | 0.347% |
| Cc1cc(CN2CCN(C(=O)C(C(C)C)n3cncn3)CC2)no1 (configuration not stated) | -9.88% |
| CC(C)c1nc(CN2CCN(C(=O)CC3CCCCC3)CC2)no1 | -0.95% |
| Cc1csc(NC(=O)c2cccnc2N2CCOCC2)n1 | -4.75% |
| CCN(CC)C(=O)CCNC(=O)c1ccccc1N1CCOCC1 | -0.768% |
| Cc1cccc(CNCCOc2ccc(S(C)(=O)=O)cc2)c1 | -0.302% |
| CS(=O)(=O)NCC1CCCN(C(=O)c2ccc3c(c2)CCCC3)C1 (configuration not stated) | -3.54% |
| Cn1c(=O)oc2ccc(NC(=O)N3CCc4ccccc4C3)cc21 | -5.66% |
| Cc1ccccc1C1CN(c2cnn(C)c(=O)c2Cl)CCO1 (configuration not stated) | -19.4% |
| OC(COc1ccc2c(c1)OCO2)CN1CC(n2cccn2)C1 (configuration not stated) | -6.17% |
| Cc1nnc2n1CCN(C(=O)CN1C(=O)CCOc3ccccc31)C2 | 4.48% |
| Cc1cnn(CCC(=O)Nc2cccnc2N2CCC(CO)CC2)c1 | -2% |
| O=C(NC1CCN(c2ncccn2)CC1)c1cccc(-n2ccnc2)c1 | -1.17% |
| CC(=O)c1ccc(OCC(=O)NC(C)CCc2ccco2)cc1 (configuration not stated) | -9.96% |
| Cc1cc(NC(=O)NCCc2ccsc2)n(C)n1 | 12.3% |
| CCOCC1c2c(ncn2C)CCN1C(=O)c1ccoc1 (configuration not stated) | -103% |
| O=C(c1cocn1)N1CCC[C@]2(C[C@@H](OCC3CC3)CO2)C1 | -76.4% |
| O=C(c1ccsc1)N1CC[C@@H](N2CCOCC2)[C@@H]1Cc1ccccc1 | -71.8% |
| COc1ccccc1OC1CCN(c2ccncc2)CC1 | 3.33% |
| COCCN(CCOC)C(=O)c1c[nH]nc1-c1cccc(F)c1 | -0.25% |
| CCc1cc(N2C[C@H](C3CC3)[C@@H](N)C2)nc(N2CCCC2)n1 | 0.334% |

| SMILES | cytotoxicity at 10 µM |
| --- | --- |
| CS(=O)(=O)CCN1C[C@H](NC(=O)c2cnc(O)cn2)[C@@H](C2CC2)C1 | 9.24% |
| CC(C)CN(Cc1cnn(C)c1)C(=O)C1COc2ccccc2C1 (configuration not stated) | 0.956% |
| COc1ccc(OCC2CCCN(c3nc(CO)cs3)C2)cc1 (configuration not stated) | -0.715% |
| CC1(Cc2ccccn2)NCCc2[nH]cnc21 (configuration not stated) | -5.18% |
| CC(C)(O)c1cn(C2CCN(C(=O)CCC(F)(F)F)CC2)nn1 | 1.93% |
| CN(Cc1ccon1)c1nc(-c2ccccn2)nc2c1CCNCC2 | -2.45% |
| Cc1nonc1C1CCCN1CCC(=O)N1CCc2ccccc2C1 (configuration not stated) | -11.2% |
| COC(=O)C(C)(C)NC(=O)c1cc(COc2ccccc2OC)[nH]n1 | -4.83% |
| COCCC1CCN(CC(C)n2cnc3ccccc32)CC1 (configuration not stated) | 6.67% |
| CCN1CCN(C[C@H]2CC[C@@H](Cc3ccc4c(c3)OCO4)O2)CC1 | -5.97% |
| N#Cc1c(N)nc2c(c1C1CCOC1)CCc1cc(O)ccc1-2 (configuration not stated) | 23.4% |
| Cn1c(C(=O)N2CCc3[nH]cnc3C2C(=O)O)ccc1-c1ccccc1 (configuration not stated) | -0.392% |
| CCN(CC)C(=O)[C@@H]1C[C@H](N)CN1C(=O)c1cc2c([nH]c1=O)CCC2 | -1.94% |
| Cc1cc(CN(C)CCC(O)c2ccccc2)nn1C (configuration not stated) | -17.3% |
| O=C(NCCc1ccncc1)c1ccc(S(=O)(=O)NC2CCC2)cc1 | -7.54% |
| O=C(c1c[nH]nc1-c1cccc(F)c1)N1CCNC(c2ccccc2)C1 (configuration not stated) | -3.68% |
| COc1ccc(C(=O)C2CCCN(Cc3ccncc3)C2)c(OC)c1 (configuration not stated) | -15.7% |
| CCCc1nc(C(C)(C)NC(=O)C2CC(=O)N(CCOC)C2)no1 (configuration not stated) | -8.12% |
| CN(Cc1nccn1C)C1CCN(CCc2ccccn2)CC1 | -8.78% |
| COc1ccnc(N2CCN(C(=O)COCC(F)(F)F)CC2)n1 | -9.36% |
| Cc1nc(C)n(CC2CCCCN2CC(=O)Nc2c(C)n[nH]c2C)n1 (configuration not stated) | -12.7% |
| CC(C(=O)NCc1ccnc(N2CCOCC2)c1)n1cccn1 (configuration not stated) | -6.28% |
| CC1CN(CCOc2cccc(C#N)c2)CCN1Cc1nccn1C (configuration not stated) | -2.81% |

| SMILES | cytotoxicity at 10 µM |
| --- | --- |
| Cc1nc2n(n1)CC(NCCC(=O)Nc1cc(C)on1)CC2 (configuration not stated) | -10.5% |
| CN(C)c1ncccc1CNS(=O)(=O)c1ccc(C(N)=O)cc1 | -4.08% |
| CC(C)(C)c1n[nH]c(C2CN(Cc3nnc(C4CC4)o3)CCO2)n1 (configuration not stated) | -6.55% |
| Cc1cc(C)n(CC2CCCCN2C(=O)c2ccsc2)n1 (configuration not stated) | -10.3% |
| Cc1cnn(CC(C)NCc2csc(-c3ncccn3)n2)c1 (configuration not stated) | -6.94% |
| CCCN(CC1COc2ccccc2O1)C(=O)CCn1cncn1 (configuration not stated) | -0.627% |
| CCc1noc(C(C)N2CCN(Cc3nnc(C4CC4)o3)CC2)n1 (configuration not stated) | -4.79% |
| CC(C)c1nc(C(=O)N2CCCC(n3cncn3)C2)c[nH]1 (configuration not stated) | -2.48% |
| CCOCC(=O)N1CCC2(CC1)COCCN2CCN(C)C | -0.464% |
| Cc1nc(-c2cncnc2C2CCCNC2)no1 (configuration not stated) | 6.88% |
| Cc1ccc2c(c1)C(NC(=O)N(C)C)CC21CCN(C(C)C)CC1 (configuration not stated) | -0.493% |
| CC(=O)N1CC(=O)N(c2cccnc2)CC12CCN(Cc1nccs1)C2 (configuration not stated) | 6.85% |
| O=C(Nc1ccccc1)C1CN(Cc2ccsc2)CC12CCOCC2 (configuration not stated) | 6.58% |
| Cc1ccc(CN2CCn3cc(CN(C)Cc4ccco4)nc3C2)o1 | -1.09% |
| O=C(NCC1CC1)C1CCC2(CCN(C(=O)c3ccccn3)CC2)O1 (configuration not stated) | 9.74% |
| Cc1nnn2c1COC(CNCc1nccs1)C2 (configuration not stated) | 1.71% |
| CN(C)C(=O)COC[C@]12COC[C@H]1CN(Cc1ccco1)C2 | -0.522% |
| Fc1cnc(N2CCC3(CC2)CN(Cc2ccccn2)CCO3)nc1 | 0.35% |
| CN(C)C(=O)N1CCOCC2(CCN(c3ccccn3)C2)C1 (configuration not stated) | 1.6% |
| CC(=O)NCC1(COc2cnccn2)C[C@@H](O)[C@@H](O)C1 (some centres not stated) | 1.47% |
